Tests used:
[1] = target: Neuronal acetylcholine receptor subunit alpha-7 (Rattus norvegicus, UniProt Q05941); assay: Binding affinity to subtype Nicotinic acetylcholine receptor alpha7 using [3H]-MLA as radioligand in rat brain; assay type: tissue-based
How it was run: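 Rat brain membrane fractions in HEPES-salt solution, competition against [3H]MLA at 22 °C. Nonspecific binding defined with 1 μM MLA. […] Mean ± SEM of 3-5 independent experiments.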

[2] = target: Neuronal acetylcholine receptor; alpha4/beta2 (Rattus norvegicus, UniProt P09483+P12390); assay: Binding affinity to Nicotinic acetylcholine receptor alpha4-beta2 using +/-[3H]epibatidine as radioligand in rat brain; assay type: tissue-based
How it was run: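 Crude synaptic P2 membranes from Sprague–Dawley rat forebrain (cerebellum and medulla excluded), washed in HEPES-salt buffer pH-unspecified (HEPES 15 mM, NaCl 120 mM, KCl 5.4 mM, MgCl2 0.8 mM, CaCl2 1.8 mM). Mean ± SEM, n = 3-5.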

Neuronal acetylcholine receptor; alpha4/beta2, sequence (P09483 whole entry): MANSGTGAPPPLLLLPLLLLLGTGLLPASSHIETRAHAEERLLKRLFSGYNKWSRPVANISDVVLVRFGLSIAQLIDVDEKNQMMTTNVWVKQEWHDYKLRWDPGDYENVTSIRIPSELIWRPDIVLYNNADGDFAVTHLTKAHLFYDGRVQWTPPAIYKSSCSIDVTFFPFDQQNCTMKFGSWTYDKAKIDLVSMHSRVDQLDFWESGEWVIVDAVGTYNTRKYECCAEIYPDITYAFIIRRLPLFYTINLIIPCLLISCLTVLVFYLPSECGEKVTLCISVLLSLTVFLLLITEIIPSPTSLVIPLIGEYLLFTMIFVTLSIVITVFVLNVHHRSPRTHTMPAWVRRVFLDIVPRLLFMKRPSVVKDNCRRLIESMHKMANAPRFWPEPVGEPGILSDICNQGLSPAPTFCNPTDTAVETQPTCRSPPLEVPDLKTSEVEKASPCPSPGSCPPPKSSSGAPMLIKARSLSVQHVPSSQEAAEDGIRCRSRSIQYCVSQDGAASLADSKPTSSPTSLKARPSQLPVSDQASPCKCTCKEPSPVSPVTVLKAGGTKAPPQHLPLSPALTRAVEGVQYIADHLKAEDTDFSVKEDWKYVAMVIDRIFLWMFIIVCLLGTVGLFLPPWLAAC
Neuronal acetylcholine receptor; alpha4/beta2, sequence (P12390 whole entry): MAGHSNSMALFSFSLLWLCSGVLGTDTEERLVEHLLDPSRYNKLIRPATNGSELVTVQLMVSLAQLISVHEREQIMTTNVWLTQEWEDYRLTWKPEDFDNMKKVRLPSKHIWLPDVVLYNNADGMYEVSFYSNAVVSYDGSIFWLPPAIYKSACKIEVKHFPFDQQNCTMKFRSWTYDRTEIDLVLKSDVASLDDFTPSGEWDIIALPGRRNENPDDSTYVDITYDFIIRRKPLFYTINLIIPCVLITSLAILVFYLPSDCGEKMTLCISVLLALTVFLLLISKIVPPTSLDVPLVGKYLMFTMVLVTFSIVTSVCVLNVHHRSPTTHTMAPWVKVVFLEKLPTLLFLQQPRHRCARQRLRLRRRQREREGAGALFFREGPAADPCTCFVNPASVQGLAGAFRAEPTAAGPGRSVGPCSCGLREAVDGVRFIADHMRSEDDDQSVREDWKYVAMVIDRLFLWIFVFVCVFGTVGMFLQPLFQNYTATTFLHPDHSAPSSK
Neuronal acetylcholine receptor subunit alpha-7, sequence (Q05941 whole entry): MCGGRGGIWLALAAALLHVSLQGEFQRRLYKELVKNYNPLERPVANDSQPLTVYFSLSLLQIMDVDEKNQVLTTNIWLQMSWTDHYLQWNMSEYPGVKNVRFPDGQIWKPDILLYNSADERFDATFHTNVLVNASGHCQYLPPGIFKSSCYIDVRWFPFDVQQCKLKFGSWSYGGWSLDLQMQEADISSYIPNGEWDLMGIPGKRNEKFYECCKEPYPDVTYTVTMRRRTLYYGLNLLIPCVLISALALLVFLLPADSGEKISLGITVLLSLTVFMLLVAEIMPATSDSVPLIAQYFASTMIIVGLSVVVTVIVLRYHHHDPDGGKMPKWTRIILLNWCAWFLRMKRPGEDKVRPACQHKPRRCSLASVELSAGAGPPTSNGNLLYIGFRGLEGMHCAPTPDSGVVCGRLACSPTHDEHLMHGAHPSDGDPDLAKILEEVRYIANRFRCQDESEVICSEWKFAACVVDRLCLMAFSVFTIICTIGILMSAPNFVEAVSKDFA

Row | Structure (SMILES) | Ki [1] | Ki [2]
1 | C1=C(c2ccnnc2)C2CC[C@H](CC1)N2 | > 10 nM | 19 nM
2 | C1=C(c2cnccn2)C2CC[C@H](CC1)N2 | 250 nM | 12 nM
3 | C1=C(c2cncnc2)C2CC[C@H](CC1)N2 | 10.7 nM | 0.14 nM
4 | C1=C(c2cccnc2)C2CC[C@H](CC1)N2 | 0.95 nM | 0.051 nM
5 | Clc1ccc(C2=CCC[C@H]3CCC2N3)cn1 | 12 nM | –

Reference: ChEMBL document CHEMBL1135731, “Synthesis and nicotinic binding studies on enantiopure diazine analogues of the novel (2-chloro-5-pyridyl)-9-azabicyclo[4.2.1]non-2-ene UB-165” (J Med Chem, 2002)
